Assay results: paper PMC2757082 (Biopolymers, 2009)
Where “and” joins values, the source holds several entries; their conditions need not be identical. Equal entries are not always repeated. Where two headings read alike, the source gives them in different places.

Key:
Format in all cases: biochemical
[1] = biological target: T1, F1Fo-ATPase in bovine SMPs (Bos taurus, UniProt P00829); assay: Bovine SMP ATP synthesis steady-state kinetic assay; conditions: for Ki: Bovine, ±SE
Method in brief: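 ATP synthesis by bovine heart SMPs was read by coupling ATP production to NADP⁺ reduction at varied ADP (1.875–1200 μM). SMPs were preincubated 5 min with aurovertin (1% DMSO final) or DMSO control before substrate or coupling reagents. Apparent parameters came from Michaelis-Menten fits at each inhibitor level, with secondary plots fit by eqs 2–4. 3D fits of velocity against MgADP and inhibitor used eq 6 (mixed inhibition model).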

[2] = biological target: F1Fo-ATPase from E. coli in liposomes (Escherichia coli, UniProt P0ABB4)
F1Fo-ATPase from E. coli in liposomes, sequence (P0ABB4 2-460 limits assumed): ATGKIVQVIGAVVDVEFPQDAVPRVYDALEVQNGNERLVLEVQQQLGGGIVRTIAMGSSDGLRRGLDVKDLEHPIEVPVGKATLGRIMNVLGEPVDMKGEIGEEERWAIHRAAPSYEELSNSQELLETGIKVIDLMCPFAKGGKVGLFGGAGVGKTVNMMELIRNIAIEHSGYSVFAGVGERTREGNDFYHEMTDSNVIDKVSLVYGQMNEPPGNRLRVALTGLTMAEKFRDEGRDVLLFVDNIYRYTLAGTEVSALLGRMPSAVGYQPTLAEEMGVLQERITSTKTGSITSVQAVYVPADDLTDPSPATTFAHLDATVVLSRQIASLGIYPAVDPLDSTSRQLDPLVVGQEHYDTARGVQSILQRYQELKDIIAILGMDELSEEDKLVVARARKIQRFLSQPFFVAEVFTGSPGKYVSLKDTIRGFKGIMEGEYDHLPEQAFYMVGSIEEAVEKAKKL

[3] = biological target: E. coli membrane F1Fo-ATPase (Escherichia coli, UniProt P0ABB4); assay: E. coli everted membrane ATP hydrolysis steady-state kinetic assay
Method in brief: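 Everted membrane vesicles came from E. coli strain LE392 and were used at 33 μg mL⁻¹, with 5 mM KCN to block chemiosmotic phosphorylation. ATP hydrolysis was read by the NADH-coupled assay, with aurovertin at 1% DMSO final. Michaelis-Menten fits of initial velocity gave apparent kinetic parameters at each inhibitor concentration. Secondary plots were fit with eqs 2–4, assuming residual catalytic activity at saturating inhibitor.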

[4] = biological target: T1, F1Fo-ATPase in bovine SMPs; assay: Bovine SMP ATP hydrolysis steady-state kinetic assay; conditions: for Vmax2 (maximal catalytic rate of ESI complex) / Ki: Bovine, ±SE
[5] = bovine, synthesis vs hydrolysis
[6] = HMM-based FRET level assignment, presence of aurovertin
[7] = aurovertin and ATP, Gaussian fit

CC[C@H]1O[C@]2(C)[C@H](OC(C)=O)[C@@]1(C)O[C@@H](/C=C/C=C/C=C/c1oc(=O)cc(OC)c1C)[C@@H]2O [aurovertin, Aurovertin B]
enzyme activity at saturating substrate and inhibitor concentrations ([1]; ATP synthesis): inactive | increase in the value of the apparent Km ([1]; ATP synthesis, bovine SMPs): > 2 fold | mechanism of inhibition of ATP synthesis ([1]; bovine SMPs): mixed inhibitor | decrease of Ki(E) during ATP synthesis versus hydrolysis [1, 5]: 60 fold | decrease of Ki(ES) during ATP synthesis versus hydrolysis [1, 5]: 5 fold | Ki ([1]; read-out: Ki(E), ATP synthesis, 3D fit eq 6, n(E)=1, n(ES)=1): 13 ± 4 nM | Ki ([1]; read-out: Ki(E), ATP synthesis, 3D fit eq 6, n(E)=2, n(ES)=1): 16 ± 2 nM | Ki ([1]; read-out: Ki(ES), ATP synthesis, 3D fit eq 6, n(E)=1, n(ES)=1): 22 ± 3 nM | Ki ([1]; read-out: Ki(ES), ATP synthesis, 3D fit eq 6, n(E)=2, n(ES)=1): 25 ± 4 nM | remaining activity (turnover ratio in presence and absence of aurovertin) ([2]; 20 μM drug, 1 mM ATP): about 60% | dwell time decay component τ [2, 6]: 28 ± 11 ms | dwell time rise time τ [2, 6]: 16 ± 8 ms | proximity factor P maximum, H level [2, 7]: 0.75 | proximity factor P maximum, L level [2, 7]: 0.31 | proximity factor P maximum, M level [2, 7]: 0.51 | fraction of F1Fo-ATPases showing stepwise changing FRET levels ([2]; saturating (20 μM) aurovertin, of 3685 marked photon bursts): 10.4% | Vmax2 (maximal catalytic rate of ESI complex) ([3]; E. coli, 3D fit eq 5, n(E)=2, n(ES)=1, ±SE): 0.06 ± 0.01 µmol/min/mg | residual activity at saturating aurovertin ([3]; everted E. coli membranes, eq 5 fit): ~ 20% and 20% | Ki ([3]; read-out: Ki(E), E. coli, 3D fit eq 5, n(E)=2, n(ES)=1, ±SE): 430 ± 70 nM | Ki ([3]; read-out: Ki(ES), E. coli, 3D fit eq 5, n(E)=2, n(ES)=1, ±SE): 150 ± 20 nM | increase of the value of Vmax/Km ([4]; ATP hydrolysis, saturating aurovertin concentrations): 50% | Vmax2 (maximal catalytic rate of ESI complex) ([4]; ATP hydrolysis, 3D fit eq 5, n(E)=1, n(ES)=1): 0.23 ± 0.01 µmol/min/mg | Vmax2 (maximal catalytic rate of ESI complex) ([4]; ATP hydrolysis, 3D fit eq 5, n(E)=2, n(ES)=1): 0.22 ± 0.01 µmol/min/mg | mechanism of inhibition of ATP hydrolysis ([4]; bovine SMPs): mixed mechanism of inhibition | Ki ([4]; read-out: Ki(E), ATP hydrolysis, 3D fit eq 5, n(E)=1, n(ES)=1): 820 ± 250 nM | Ki ([4]; read-out: Ki(E), ATP hydrolysis, 3D fit eq 5, n(E)=2, n(ES)=1): 960 ± 250 nM | Ki ([4]; read-out: Ki(ES), ATP hydrolysis, 3D fit eq 5, n(E)=1, n(ES)=1): 119 ± 17 nM | Ki ([4]; read-out: Ki(ES), ATP hydrolysis, 3D fit eq 5, n(E)=2, n(ES)=1): 120 ± 17 nM | decrease of the value of Vmax for catalysis of ATP hydrolysis ([4]; saturating aurovertin, fit eq 2-4, n=1): ~ 2.5 fold
